# Laboratory results: ChEMBL document CHEMBL3745671, “Discovery of N-[5-(6-Chloro-3-cyano-1-methyl-1H-indol-2-yl)-pyridin-3-ylmethyl]-ethanesulfonamide, a Cortisol-Sparing CYP11B2 Inhibitor that Lowers Aldosterone in Human Subjects” (J Med Chem, 2015)
# Tests used:
# [1] = molecular target: T1, Cytochrome P450 11B2, mitochondrial (Homo sapiens, UniProt P19099); experiment: Inhibition of CYP11B2 in human […] cells assessed as decrease in […] aldosterone secretion after 24 hrs by RIA; assay type: cell-based
# T1 sequence (P19099 whole entry): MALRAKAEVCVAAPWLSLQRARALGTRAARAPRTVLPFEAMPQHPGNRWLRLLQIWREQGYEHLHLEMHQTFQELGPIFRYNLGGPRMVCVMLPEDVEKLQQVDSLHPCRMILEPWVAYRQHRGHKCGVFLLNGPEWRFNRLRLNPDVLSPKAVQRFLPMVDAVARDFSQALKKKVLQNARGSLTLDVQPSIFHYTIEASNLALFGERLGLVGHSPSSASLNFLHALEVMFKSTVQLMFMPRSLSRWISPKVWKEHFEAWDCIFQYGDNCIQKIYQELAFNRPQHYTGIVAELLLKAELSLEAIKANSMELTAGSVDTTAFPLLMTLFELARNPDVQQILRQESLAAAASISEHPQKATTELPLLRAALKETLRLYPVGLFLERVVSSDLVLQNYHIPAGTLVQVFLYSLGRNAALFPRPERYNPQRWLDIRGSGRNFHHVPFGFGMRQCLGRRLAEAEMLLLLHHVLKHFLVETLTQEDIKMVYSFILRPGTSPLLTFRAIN
# [2] = molecular target: T1, Cytochrome P450 11B2, mitochondrial; experiment: Inhibition of human recombinant CYP11B2 using 11-deoxycorticosterone as substrate after 2 hrs by scintillation proximity assay
# [3] = molecular target: T2, Cytochrome P450 11B2, mitochondrial (Rattus norvegicus, UniProt P30099); experiment: Inhibition of recombinant rat CYP11B2 using 11-deoxycorticosterone as substrate after 2 hrs by scintillation proximity assay
# T2 sequence (P30099 whole entry): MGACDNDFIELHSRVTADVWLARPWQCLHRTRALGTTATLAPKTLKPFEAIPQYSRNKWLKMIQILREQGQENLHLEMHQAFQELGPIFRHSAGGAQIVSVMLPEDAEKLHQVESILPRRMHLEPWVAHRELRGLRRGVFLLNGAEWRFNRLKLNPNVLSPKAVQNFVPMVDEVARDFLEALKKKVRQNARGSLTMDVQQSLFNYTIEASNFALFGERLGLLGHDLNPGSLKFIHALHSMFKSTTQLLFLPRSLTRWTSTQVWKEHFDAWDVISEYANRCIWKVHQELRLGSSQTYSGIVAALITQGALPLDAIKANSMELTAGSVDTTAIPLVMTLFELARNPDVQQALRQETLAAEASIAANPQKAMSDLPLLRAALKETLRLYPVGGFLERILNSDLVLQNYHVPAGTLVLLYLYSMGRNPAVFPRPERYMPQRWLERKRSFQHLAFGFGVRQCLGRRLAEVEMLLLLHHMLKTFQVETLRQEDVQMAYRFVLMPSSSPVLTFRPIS
# Homo sapiens = organism: Homo sapiens; experiment: Selectivity ratio of IC50 for human recombinant CYP11B1 to IC50 for human recombinant CYP11B2
# CYP19 (aromatase) = molecular target: T3, CYP19 (aromatase) (Homo sapiens, UniProt P11511); experiment: Inhibition of human CYP19 at 10 uM preincubated for 10 mins with NADPH followed by protein addition measured after 90 mins by fluorometric analysis
# T3 sequence (P11511 whole entry): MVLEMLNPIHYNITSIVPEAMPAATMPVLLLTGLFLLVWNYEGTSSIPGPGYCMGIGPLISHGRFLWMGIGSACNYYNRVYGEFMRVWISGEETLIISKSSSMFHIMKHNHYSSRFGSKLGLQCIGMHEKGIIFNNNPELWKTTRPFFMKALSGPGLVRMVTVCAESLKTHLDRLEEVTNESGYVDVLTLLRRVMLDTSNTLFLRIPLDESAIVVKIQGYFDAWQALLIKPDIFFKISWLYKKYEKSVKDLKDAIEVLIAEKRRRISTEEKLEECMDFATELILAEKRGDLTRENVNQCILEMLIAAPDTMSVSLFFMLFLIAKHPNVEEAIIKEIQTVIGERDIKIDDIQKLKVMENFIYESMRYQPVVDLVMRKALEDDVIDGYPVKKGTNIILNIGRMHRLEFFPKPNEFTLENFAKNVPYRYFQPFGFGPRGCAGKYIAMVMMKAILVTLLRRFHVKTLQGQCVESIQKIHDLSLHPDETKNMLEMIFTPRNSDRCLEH
# [4] = molecular target: T4, Amine oxidase [flavin-containing] A (Homo sapiens, UniProt P21397); experiment: Inhibition of MAO-A (unknown origin)
# T4 sequence (P21397 whole entry): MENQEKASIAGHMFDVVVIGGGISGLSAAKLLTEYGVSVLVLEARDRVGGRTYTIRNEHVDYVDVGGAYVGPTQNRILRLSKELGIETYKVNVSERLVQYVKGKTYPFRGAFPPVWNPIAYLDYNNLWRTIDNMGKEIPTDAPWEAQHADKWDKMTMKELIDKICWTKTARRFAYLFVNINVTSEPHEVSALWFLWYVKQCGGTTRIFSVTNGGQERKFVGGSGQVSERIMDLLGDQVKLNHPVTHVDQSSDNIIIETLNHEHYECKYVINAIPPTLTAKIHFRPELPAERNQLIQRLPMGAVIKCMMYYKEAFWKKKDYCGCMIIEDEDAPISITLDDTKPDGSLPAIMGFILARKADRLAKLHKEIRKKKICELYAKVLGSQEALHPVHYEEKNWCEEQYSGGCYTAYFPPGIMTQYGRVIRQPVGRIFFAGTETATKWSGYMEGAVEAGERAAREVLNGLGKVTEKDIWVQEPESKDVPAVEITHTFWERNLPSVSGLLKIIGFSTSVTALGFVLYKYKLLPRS
# [5] = Half life in rat liver microsomes after 30 mins by LC/MS/MS analysis; assay type: ADME
# [6] = Half life in human liver microsomes after 30 mins by LC/MS/MS analysis; assay type: ADME
# [7] = Inhibition of CYP11B2 in cynomolgus monkey adrenal homogenates assessed as inhibition of aldosterone secretion; assay type: tissue-based, Macaca fascicularis
# How it was run: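 Cynomolgus monkey adrenal homogenates, with 11-DOC as substrate; aldosterone secretion inhibition determined as IC50.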
# Macaca fascicularis = organism: Macaca fascicularis; experiment: Selectivity ratio of IC50 for cynomolgus monkey CYP11B1 to IC50 for cynomolgus monkey CYP11B2
# How it was run: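 Adrenal homogenates from cynomolgus monkey (Macaca fascicularis) served as the enzyme source, with 11-DOC as substrate. CYP11B2 activity was read as aldosterone production and CYP11B1 activity as cortisol production. The value is the CYP11B1 IC50 divided by the CYP11B2 IC50.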
# [8] = Half life in continuous angiotensin 2 infusion Sprague-Dawley rat model at 3 mg/kg, po and 1 mg/kg, iv; assay type: ADME, organism-based; details: in vivo
# [9] = Equilibrium solubility of the compound in buffer at pH 6.8; assay type: physicochemical
# How it was run: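 Equilibrium solubility measured in buffer at pH 6.8.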
# [10] = AUC (0 to 24 hrs) in Sprague-Dawley rat at 1 mg/kg, po; details: in vivo
# [11] = Oral bioavailability in continuous angiotensin 2 infusion Sprague-Dawley rat model at 3 mg/kg; assay type: ADME, organism-based; details: in vivo
# How it was run: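 Male Sprague Dawley rats, 200–300 g. IV: 0.3 mg/1 mL/kg (free base) slow injection via jugular vein, n=2. Oral gavage at 1 mg/5 mL/kg or 3 mg/5 mL/kg in solution, n=3. Jugular catheter blood at 5 min (iv only), 0.25–8 h into EDTA; plasma after protein precipitation with acetonitrile containing internal standard, HPLC-MS; noncompartmental parameters.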
# [12] = Clearance in continuous angiotensin-2 infusion Sprague-Dawley rat model at 3 mg/kg, po and 1 mg/kg, iv; assay type: ADME, organism-based; details: in vivo
IC50 [1] [µM],IC50 [2] [µM],IC50 [3] [µM],Ratio IC50 (Homo sapiens),"inhibition at 1.5 h, 10 µM (CYP19 (aromatase)) [%]",IC50 [4] [µM],half-life [5] [min],half-life [6] [min],IC50 [7] [µM],Ratio IC50 (Macaca fascicularis),half-life [8] [min],solubility thermodynamic [9] [µM],AUC(0-t) at 24 h [10] [µM·h],bioavailability [11] [%],clearance [12] [mL/min/kg],inhibition (INH) ([4]; human),SMILES
0.021,0.003,3.9,27,94,–,–,–,–,–,–,–,–,–,–,–,Cc1c(-c2cccnc2)[nH]c2ccccc12
0.004,0.0025,8,43,47,0.21,47,259,–,–,–,–,–,–,–,–,Cn1c(-c2cccnc2)c(C#N)c2ccc(Cl)cc21
0.009,0.0014,–,38,91,–,5,12,–,–,–,–,–,–,–,–,Cc1c(-c2cccnc2)n(C)c2ccccc12
0.09,0.011,10.9,56,58,–,30,10,0.009,396,–,–,–,–,–,–,Cn1c(-c2cccnc2)c(C#N)c2ccccc21
0.169,0.022,–,21,–,–,–,–,–,–,–,–,–,–,–,–,CCS(=O)(=O)NCc1cncc(-c2cc3cnc(Cl)cc3n2C)c1
0.38,–,–,–,–,–,–,–,–,–,–,–,–,–,–,–,CCS(=O)(=O)Nc1cncc(-c2c(C#N)c3ccccc3n2C)c1
0.039,0.002,2,103,27,> 10,1,3,–,–,–,–,–,–,–,–,CN(C)S(=O)(=O)Oc1cncc(-c2c(C#N)c3ccccc3n2C)c1
0.007,0.0011,–,86,11,–,40,21,0.006,99,24,450,0.75,100,68,–,CCS(=O)(=O)NCc1cncc(-c2cc3ccc(Cl)nc3n2C)c1
0.013,0.011,53.1,43,15,–,176,> 400,–,636,–,–,–,–,–,Not Active,CCS(=O)(=O)Nc1cncc(-c2c(C#N)c3ccc(Cl)cc3n2C)c1
